Among all 370,000 compounds or so, about 500 (0.14%) were called active. Many of the other results were omitted from the sample, so actives are more common in it than they were. Unmarked numbers belong to inactive results.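 How the source made its calls: active means inhibition above the mean of compounds falling within the control limits plus 3 SD of them (cut at about 14% in these data); inactive means the rest.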
The compounds below were run against Fibrinogen beta chain (Homo sapiens) (UniProt P02675) (assay: small molecules displacing Tn7 from DD(E) complex – biochemical, fluorescence polarization, human fibrin, Tn7 probe, primary screen (AID 720508;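 further: 0% = plate median of compound wells and 100% = 10 µM Aha-Tn7 peptide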)). Conditions: FP displacement of FITC-Tn7 peptide from fibrin DD(E); at 8.3 µM; stronger effect = higher value; 0% = median of compound wells per plate.
Chain of Fibrinogen beta chain (Homo sapiens) (P02675 whole entry, looked up): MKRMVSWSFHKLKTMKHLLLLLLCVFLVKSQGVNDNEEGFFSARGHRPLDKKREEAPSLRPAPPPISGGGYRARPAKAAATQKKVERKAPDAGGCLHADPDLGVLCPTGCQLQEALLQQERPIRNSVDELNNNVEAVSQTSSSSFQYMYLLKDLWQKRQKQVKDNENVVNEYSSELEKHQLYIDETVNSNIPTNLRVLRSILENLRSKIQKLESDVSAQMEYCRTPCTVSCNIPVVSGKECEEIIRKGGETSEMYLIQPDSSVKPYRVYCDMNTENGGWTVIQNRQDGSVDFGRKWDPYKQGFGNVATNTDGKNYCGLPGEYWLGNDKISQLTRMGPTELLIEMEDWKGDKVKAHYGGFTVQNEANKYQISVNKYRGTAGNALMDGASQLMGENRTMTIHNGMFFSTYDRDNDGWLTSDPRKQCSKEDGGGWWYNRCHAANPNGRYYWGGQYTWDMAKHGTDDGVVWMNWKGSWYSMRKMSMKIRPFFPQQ
Outline: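 Assay system: Human fibrin DD(E) protein | Medium: Tris buffer with calcium and detergent, pH 7.8 | Reagent: 0.1 µM fluorescent Tn7 | Compound dosing: Single point at 8.3 µM | Times: 10 min preincubation, 3 h with tracer, room temperature | Detection: Fluorescence polarization of the labelled Tn7 tracer | Controls: Aha-Tn7 high control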

Compound	inhibition
Cc1cc(C(=O)OC(C)C(=O)NC2CCCCC2C)c(C)o1 (stereo not drawn)	-2.98%
S=C(NC1CCCCC1)NN1CCOCC1	4.52%
O=S1(=O)c2c(cccc2N2CC[C@H](O)C2)O[C@@H]2CCN1C2	4.53%
COc1ccc(C(C(=O)NC2CCCCC2)N(C(=O)Cc2c[nH]c3ccccc23)c2ccccc2)cc1OC (stereo not drawn)	2.39%
O=C(NCCCN1CCCCC1)C1CCCN(c2ncnc3c2nc2n3CCCCC2)C1 (stereo not drawn)	-0.83%
C=CCOc1ccc(/C=C/C(=O)OCC(=O)NC2CCCCCC2)cc1	0.53%
Cc1ccc(CN2CCN(Cc3ccc(OCCO)cc3)CC2CCO)o1 (stereo not drawn)	7.01%
O=C(CCN1C(=O)c2ccncc2C1=O)Nc1cc(F)ccc1F	6.34%
CC(C)(C)c1ccccc1NC(=O)CN1C(=O)NC2(CCCC2)C1=O	-0.76%
CC(C)CNC(=O)COC(=O)/C=C/c1ccccc1[N+](=O)[O-]	2.51%
Cc1ccc(-c2nc(-c3cccnc3)sc2CC(=O)Nc2ccc(C)c(Cl)c2)cc1	-4.07%
CCOC(=O)c1ccc(NC(=O)c2c(NCc3ccccc3)[nH]c(=O)[nH]c2=O)cc1	1.03%
O=C(c1ccc(OC2CCN(C(=O)c3cccnc3)CC2)cc1)N1CCCCCC1	3.65%
Cn1c(=O)[nH]c(=O)c2c1nc(CN1CCN(c3ccccc3F)CC1)n2CCc1ccccc1	6.89%
COCCCNC(=O)Cc1ccc(-n2c(C)nc3cccnc32)cc1	1.6%
Cc1ccc(NC(=O)CN(C)C(=O)c2ccc(Cl)c(S(=O)(=O)NCc3ccco3)c2)cc1	-3.83%
CC(C)[C@@H](C(=O)OCC(=O)c1ccc2c(c1)NC(=O)CO2)N1C(=O)c2ccccc2C1=O	-6.7%
CCOc1ccc(Nc2oc(Cc3ccccc3)nc2C#N)cc1	14.8% (active)
CCCNC(=O)C(=O)Nc1cc2c3c(c1)CCC(=O)N3CCC2	0.54%
COc1ccc(NC2CC(=O)N(C)C2=O)cc1 (stereo not drawn)	0.3%
NC1=NC(=O)C(Cc2cccc(Cl)c2)S1 (stereo not drawn)	2.82%
CCc1nc2c(OCCC3CCCCC3)cccn2c1N(C)C(=O)c1ccco1	-2.4%
OC(c1nc2ccc(F)cc2[nH]1)C(O)c1nc2ccc(F)cc2[nH]1 (stereo not drawn)	-4.03%
Cc1ccc(-n2c(SCC(=O)Nc3cccc4ccccc34)nnc2-c2ccccn2)cc1	1.64%

Compound	inhibition
O=C1C(=O)N(CCCN2CCOCC2)C(c2ccc([N+](=O)[O-])cc2)/C1=C(\O)c1ccc2c(c1)OCCO2 (stereo not drawn)	-0.14%
CCC(=O)Nc1cccc(C2=NOC3(C2)C[C@@H](C(N)=O)N(C(=O)c2cc([N+](=O)[O-])cc([N+](=O)[O-])c2C)C3)c1 (stereo partly drawn)	-4.25%
O=C(NC1CCCCN(Cc2cccc(C(F)(F)F)c2)C1=O)c1ccccc1I (stereo not drawn)	2.66%
O=c1o[nH]c(-c2ccccc2)c1N=Nc1c(F)cccc1Cl	1.8%
CCOC(=O)C1(S(=O)(=O)c2ccc(Cl)cc2)CCN(Cc2ccccc2)CC1	7.42%
Cc1cc(NC(=O)C(C)SCC(=O)Nc2cccc(S(=O)(=O)N3CCCCCC3)c2)no1 (stereo not drawn)	6.6%
COC(=O)CNc1nc(Cl)nc(N2CCC(C)CC2)n1	7.41%
COc1ccc(N=Nc2c(-c3ccc(OC)cc3)[nH]oc2=O)cc1	25.7% (active)
COc1cccc(N2CC(NC(=O)c3ccc4ccccc4c3)CC2=O)c1 (stereo not drawn)	6.86%
COc1cc(OC)cc(C(=O)NNC(=O)CNC(=O)c2ccc(Br)o2)c1	3.03%
CC(=O)c1ccc(NC(=O)CCNS(=O)(=O)c2cc(Br)cnc2N)cc1	1.85%
COc1ccc(S(=O)(=O)c2c[nH]c(=S)[nH]c2=O)cc1Cl	14.8% (active)
CSC1=NC2(C)CCCCC2C12C=CC(=O)C=C2 (stereo not drawn)	6.72%
COc1ccc(-c2nc(CCNC(=O)c3ccc(Br)o3)cs2)cc1	16.8% (active)
O=S(=O)(c1ccc(-c2ccno2)s1)N1CCCCC1	-8.93%
O=C(/C=C/c1ccccc1[N+](=O)[O-])NCC1CCCO1 (stereo not drawn)	14.7% (active)
O=C(OCC(=O)N1CCN(C(=O)c2ccco2)CC1)c1ccccc1Cc1ccccc1	-2.57%
O=S(=O)(NCC1CCCO1)c1cnc(Cl)c(Cl)c1 (stereo not drawn)	0.79%
NC(=O)c1cc(S(=O)(=O)N2CCCC2)ccc1OCc1ccc(F)cc1	0.91%
Cc1c(C(=O)O)nnn1-c1nonc1N	1.32%
OC(c1ccccc1)c1nc(-c2cnc3ccccc3c2)cs1 (stereo not drawn)	15.7% (active)
COc1ccccc1C(=O)N1CCN=C1SCc1cccnc1	3.49%
O=C(COC(=O)c1ccc([N+](=O)[O-])cc1Cl)NC(=O)c1ccccc1	17.7% (active)
O=C(NCc1ccccc1)C1CCCN(c2nc3ccsc3c(=O)s2)C1 (stereo not drawn)	-2.86%

Compound	inhibition
COc1ccc(OCCCC(=O)Nc2cccc(S(=O)(=O)N3CCCCCC3)c2)cc1	6.07%
COc1ccc(-c2csc(C(O)c3cccc(Cl)c3)n2)cn1 (stereo not drawn)	-9.22%
CCCCNC(=O)C[C@@H]1C[C@@]2(C(=O)OCC)CCC=C2N(Cc2cccc3ccccc23)C1=O	-3.28%
COc1ccc(C)cc1NC(=S)N1CCOCC1	-0.49%
O=C(Cn1cnc2ccccc2c1=O)NNC(=O)c1ccccc1F	-3.62%
CCn1c(C)nc2c1C(=O)c1ccccc1C2=O	-6.92%
O=C(Cn1cnc2ccccc2c1=O)Nc1cccc(S(=O)(=O)N2CCCCC2)c1	-0.43%
C[C@H](CO)N1C[C@H](C)[C@@H](CN(C)S(=O)(=O)c2ccc(F)cc2)Oc2ccc(NC(=O)CCC(F)(F)F)cc2C1=O	-0.61%
CO[C@H]1[C@@H]2C=CO[C@@H](O[C@H]3O[C@@H](CO)[C@H](O)[C@@H](O)[C@@H]3O)[C@@H]2[C@@]2(CO)O[C@@H]12	-5.28%
O=C(Nc1cccc(C(=O)NC2CC2)c1)c1ccc(F)c(S(=O)(=O)N2CCOCC2)c1	6.51%
O=C(Nc1ccc2c(c1)OCO2)c1sc2cc(Cl)ccc2c1Cl	6.59%
COc1cc(OC)cc(C(=O)NCC(=O)OCc2csc(-c3ccccc3)n2)c1	1.99%
Cc1cc(C)c2cc(CN(Cc3cccs3)Cc3nnnn3CC3CCCO3)c(=O)[nH]c2c1 (stereo not drawn)	-1.42%
CCN(CC)CCCC(C)n1c2nc(=O)[nH]c(=O)c-2nc2cc(Cl)ccc21 (stereo not drawn)	-7.28%
CCc1nc2c(OCc3ccc(F)c(F)c3)cccn2c1N(C)C(=O)c1ccco1	7.1%
CCCc1nc2c3ccccc3ccn2c1Cc1ccccc1C(F)(F)F	6.59%
COc1ccc(NC(=O)NNC(=O)COc2cc(C)c(Cl)c(C)c2)c(OC)c1	-5.88%
CCOC(=O)c1ccc(NC(=O)c2ccc(NC(=O)C3CCCO3)cc2)cc1 (stereo not drawn)	8.18%
CCCCOC(=O)NCN1C(=O)C2C3C=CC(C3)C2C1=O (stereo not drawn)	12.4%
CC(=O)CC(CC(=O)NC1CCCCC1)c1ccccc1 (stereo not drawn)	4.93%
O=C(COC(=O)/C=C/c1ccc(OC(F)F)cc1)NC1CCCCC1	13.9% (active)
CCOc1ccc(NC(=O)CCS(=O)(=O)c2ccc3c(c2)CCCN3C(=O)CC)cc1	-5.9%
O=C(COC(=O)c1ccccc1NC(=O)c1ccco1)Nc1ccc2c(c1)OC(F)(F)O2	-0.79%
CC(C)(C)OC(=O)N1CCC(C(=O)Nc2cccc(C(=O)NCCc3ccccc3)c2)CC1	-2.62%

Compound	inhibition
O=S(=O)(c1cccc(-c2nnc(SC(F)F)n2-c2ccccc2)c1)N1CCCCC1	3.4%
Cn1c(CC(=O)NNC(=O)c2ccccc2F)nc2ccccc21	14.2% (active)
COc1cc2c(cc1OC)CC1(CCCCC1)N=C2	3.18%
O=C(NCc1ccccc1)c1cccc(NC(=O)C2CCCCC2)c1	15.5% (active)
COCc1cc(=O)n2[nH]c(C)c(-c3ccccc3)c2n1	-2.38%
O=C(NCc1cccnc1)Nc1ccccc1F	-2.21%
CC(C)c1nnc(NC(=O)CCC(=O)N2CCN(c3cccc(Cl)c3)CC2)s1	3.33%
O=C(Cn1cnc2c(nnn2Cc2ccc(F)cc2)c1=O)NCc1ccc2c(c1)OCO2	-1.63%
Cc1ccc(N(C(=O)C(F)(F)F)C(C(=O)NC2CCCCC2)c2ccncc2)cc1C (stereo not drawn)	5.16%
CC1(C)CC(=O)C(C2c3ccccc3S(=O)(=O)c3ccccc32)C(=O)C1	2.44%
Cc1cc(Cl)ccc1C(=O)C1CCCN(C(=O)c2ccc3c(c2)OCO3)C1 (stereo not drawn)	-13.3%
CC(=O)Nc1ccc(CN2CCN(Cc3ccc(F)c(F)c3)C(CCO)C2)cc1 (stereo not drawn)	0.97%
CCN(CC)C(=O)CSC(Nc1cccc(F)c1)=C(C#N)C#N	2.96%
C=CCN1CCN(c2ccncc2S(=O)(=O)N2CCN(C)CC2)CC1	7.05%
CC1CCCCC12NC(=O)N(CC(=O)OCc1c(F)cccc1Cl)C2=O (stereo not drawn)	5.49%
O=C(CCNS(=O)(=O)c1cccs1)N1CCN(c2ccc(F)cc2)CC1	3.48%
O=S1(=O)CC(N2CCN(Cc3ccccc3F)CC2)CN1Cc1cn(Cc2cccc(C(F)(F)F)c2)nn1 (stereo not drawn)	1.27%
O=C1NC(=Nc2ccc(Cl)cc2)SC1Cc1cccc(Cl)c1Cl (stereo not drawn)	0.11%
Nc1nc2n(n1)C(c1ccco1)CC(c1ccc(Cl)c(Cl)c1)N2 (stereo not drawn)	-5.38%
N#Cc1cccc(CSc2ncnc(N)n2)c1	-4.53%
Cc1ccccc1CCNC(=O)C1CCC(=O)N(Cc2ccc(Cl)cc2)C1 (stereo not drawn)	7.94%
